Active and inactive are the calls of the source. The calls are words filed in the database; no cut-off is given here.
How the values were obtained:
MCF7 [1] = assay: Induction of human MCF7 cell differentiation assessed as stimulation of milk fat globulin expression at 1 uM after 48 hrs by immunocytochemistry; format: functional, cell-based
MCF7 [2] = assay: Cell cycle arrest in human MCF7 cells assessed as accumulation at pre-G1 phase at 1 uM after 48 hrs by FACS analysis; format: functional
How it was run: (§1)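 Cells plated at 250 000 per 100 mm plate and exposed to solvent vehicle or compound for 48 h. Trypsinized cells fixed in 70% ethanol, treated with 100 μg/mL RNase A for 30 min at 37 °C, then stained with 50 μg/mL propidium iodide in 0.25% Tween-20 for 30 min at 37 °C in the dark. DNA content of 1 × 10⁶ cells read by flow cytometry, giving sub-G1, G0/G1, S and G2/M fractions.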

U-937 [3] = assay: Induction of dendrite out growth in IL-4/GMCSF-stimulated human U937 cells assessed as dendrite length at 100 nM after 48 hrs by light microscopy; format: functional
How it was run: (§2)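 U937 cells at 1.1 × 10⁶ cells/mL were primed with 10 ng/mL PMA for 48 h in RPMI with 10% heat-inactivated serum. Adherent cells were then given 100 ng/mL IL-4 plus 100 ng/mL GM-CSF or 100 nM compound for 48 h. Dendrite length scored by light microscopy, from none to over 100 μm with a contact network.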

SK-MEL-28 [4] = assay: Cell cycle arrest in human SK-MEL-28 cells assessed as accumulation at pre-G1 phase at 1 uM after 48 hrs by FACS analysis; format: functional; how it was run: as §1
P19 [5] = assay: Cytotoxicity against mouse P19 cells after 3 days by trypan blue exclusion assay; format: functional, cell-based; conditions: Mus musculus, P19, 72 h; read-out: IC50
How it was run: (§3)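 U937 and P19 cells treated with compound. Cell death scored by trypan blue exclusion, with cells scraped, suspended in 0.25% w/v trypan blue in PBS and counted in a Malassez cell. IC50 is the concentration giving 50% cytotoxicity.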

U-937 [6] = assay: Cytotoxicity against human U937 cells assessed as modification of cell morphology; format: functional
MCF7 [7] = assay: Cell cycle arrest in human MCF7 cells assessed as accumulation at G2/M phase at 1 uM after 48 hrs by FACS analysis; format: functional; how it was run: as §1
SW-620 = assay: Cytotoxicity against human SW620 cells after 72 hrs by trypan blue exclusion assay; format: functional, cell-based; conditions: SW-620, 72 h
How it was run: (§4)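 Cells were exposed for 72 h to the test agent at increasing concentrations from 10 nM to 20 μM, at 37 °C in humidified 5% CO2. Cells were scraped and resuspended in 0.25% w/v trypan blue in PBS, and dead cells were counted under a light microscope in a Malassez chamber. IC50 is the concentration giving 50% cytotoxicity. Values are mean ± SE of three independent experiments, each run in duplicate.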

KG-1 = assay: Cytotoxicity against human KG1 cells after 72 hrs by trypan blue exclusion assay; format: functional, cell-based; conditions: KG-1, 72 h; how it was run: as §4
P19 [8] = assay: Cytotoxicity against mouse P19 cells assessed as modification of cell morphology; format: functional
[9] = Cytotoxicity against mouse TSA cells after 72 hrs by trypan blue exclusion assay; format: functional, cell-based; conditions: TS/A; how it was run: as §4
P19 [10] = assay: Induction of dendrite out growth in IL-4/GMCSF-stimulated mouse P19 cells assessed as dendrite length at 100 nM after 48 hrs by light microscopy; format: functional
SK-MEL-28 [11] = assay: Effect on human SK-MEL-28 cell morphology assessed as change from fibroblastic to melanocytic morphology at 1 uM after 48 hrs by light microscopy
SK-MEL-28 [12] = assay: Cell cycle arrest in human SK-MEL-28 cells assessed as accumulation at G1 phase at 1 uM after 48 hrs by FACS analysis; format: functional; how it was run: as §1
SK-MEL-28 [13] = assay: Induction of melanogenesis in human SK-MEL-28 cells assessed as cellular melanin content at 1 uM after 48 hrs by spectrophotometry
MCF7 [14] = assay: Cell cycle arrest in human MCF7 cells assessed as accumulation at G1 phase at 1 uM after 48 hrs by FACS analysis; format: functional; how it was run: as §1
SK-N-SH = assay: Cytotoxicity against human SK-N-SH cells after 72 hrs by trypan blue exclusion assay; format: functional, cell-based; how it was run: as §4
HCT-8 = assay: Cytotoxicity against human HCT8 cells after 72 hrs by trypan blue exclusion assay; format: functional, cell-based; conditions: HCT-8, 72 h; how it was run: as §4
P19 [15] = assay: Cytotoxicity against mouse P19 cells after 72 hrs by trypan blue exclusion assay; format: functional, cell-based; conditions: P19, 72 h; how it was run: as §4
SK-MEL-28 [16] = assay: Effect on human SK-MEL-28 cell morphology assessed as appearance of type 4 melanosomes at 1 uM after 48 hrs by transmission electron microscopy
MCF7 [17] = assay: Cytotoxicity against human MCF7 cells after 72 hrs by trypan blue exclusion assay; format: functional, cell-based; conditions: MCF7, 72 h; how it was run: as §4
B16-F10 = assay: Cytotoxicity against mouse B16F10 cells after 72 hrs by trypan blue exclusion assay; format: functional, cell-based; conditions: B16-F10, 72 h; how it was run: as §4
MCF7 [18] = assay: Induction of human MCF7 cell differentiation assessed as lipid accumulation in intracytoplasmic vesicle at 1 uM after 48 hrs by oil red O staining-based light microscopy; format: functional
How it was run: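 MCF-7 cells on glass coverslips treated with drug, fixed in 3.7% paraformaldehyde for 1 h at room temperature, and stained with oil red O in 60% isopropanol with hematoxylin counterstain. Dye extracted with isopropanol and read at 510 nm, with control subtracted and the value normalized to SYBR green DNA stain.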

SK-MEL-28 [19] = assay: Cytotoxicity against human SK-MEL-28 cells after 72 hrs by trypan blue exclusion assay; format: functional, cell-based; conditions: SK-MEL-28, 72 h; how it was run: as §4
U-937 [20] = assay: Cytotoxicity against human U937 cells after 72 hrs by trypan blue exclusion assay; format: functional, cell-based; conditions: U-937, 72 h; how it was run: as §4
SK-MEL-28 [21] = assay: Cell cycle arrest in human SK-MEL-28 cells assessed as accumulation at G2/M phase at 1 uM after 48 hrs by FACS analysis; format: functional; conditions: in the assay text read “G0/G1 phase” for “G2/M phase”; how it was run: as §1
SK-MEL-28 [22] = assay: Induction of melanogenesis in human SK-MEL-28 cells assessed as cellular melanin content at 1 uM after 48 hrs by fluorimetry; format: functional, cell-based; conditions: in the assay text read “by spectrophotometry” for “by fluorimetry”
How it was run: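 SK-Mel-28 cells exposed to compound, washed in PBS and pelleted. Pellets of 2 × 10⁶ cells dissolved in 1 M NaOH for 1 h at 80 °C. Melanin read spectrophotometrically at 405 nm.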

A549 = assay: Cytotoxicity against human A549 cells after 72 hrs by trypan blue exclusion assay; format: functional, cell-based; conditions: A549, 72 h; how it was run: as §4
SK-MEL-28 [23] = assay: Cell cycle arrest in human SK-MEL-28 cells assessed as accumulation at S phase at 1 uM after 48 hrs by FACS analysis; format: functional; how it was run: as §1
[24] = Cytotoxicity against mouse Neuro2a cells after 72 hrs by trypan blue exclusion assay; format: functional, cell-based; conditions: N2a; how it was run: as §4
MCF7 [25] = assay: Induction of human MCF7 cell differentiation assessed as milk fat accumulation in intracytoplasmic vesicle at 1 uM after 48 hrs by Bligh and Dyer method; format: functional, cell-based
How it was run: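 MCF-7 cells (5 million) exposed to vehicle or compound for 48 h, washed three times in PBS. Lipids extracted by the Bligh and Dyer method and triglycerides quantified.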

P19 [26] = assay: Induction of dendrite outgrowth in IL-4/GMCSF-stimulated mouse P19 cells assessed as dendrite length after 48 hrs by light microscopy; format: functional
U-937 [27] = assay: Cytotoxicity against human U937 cells after 3 days by trypan blue exclusion assay; format: functional, cell-based; conditions: Homo sapiens, U-937, 72 h; read-out: IC50; how it was run: as §3
NB-4 = assay: Cytotoxicity against human NB4 cells after 72 hrs by trypan blue exclusion assay; format: functional, cell-based; conditions: NB-4, 72 h; how it was run: as §4
[28] = Cytotoxicity against human U87 cells after 72 hrs by trypan blue exclusion assay; format: functional, cell-based, U-87MG ATCC; conditions: U-87 MG; how it was run: as §4
U-937 [29] = assay: Induction of dendrite outgrowth in IL-4/GMCSF-stimulated human U937 cells assessed as dendrite length after 48 hrs by light microscopy; format: functional; how it was run: as §2
MCF7 [30] = assay: Cell cycle arrest in human MCF7 cells assessed as accumulation at S phase at 1 uM after 48 hrs by FACS analysis; format: functional; how it was run: as §1
SH-SY5Y = assay: Cytotoxicity against human SH-SY5Y cells after 72 hrs by trypan blue exclusion assay; format: functional, cell-based; how it was run: as §4

CC(C)CCC[C@@H](C)[C@H]1CC[C@H]2[C@@H]3C[C@@H](NCCc4cnc[nH]4)[C@@]4(O)C[C@@H](O)CC[C@]4(C)[C@H]3CC[C@]12C [DENDROGENIN A]
Activity (MCF7 [1]): Active
Activity (MCF7 [2]): 3%
Activity (U-937 [3]): 50 um
Activity (SK-MEL-28 [4]): 1%
IC50 (P19 [5]): 2400 nM
Activity (U-937 [6]): 40%
Activity (MCF7 [7]): 11%
IC50 (SW-620): 420 nM
IC50 (KG-1): 5530 nM
Activity (P19 [8]): 65%
IC50 [9]: 1280 nM
Activity (P19 [10]): 50 um
Activity (SK-MEL-28 [11]): Active
Activity (SK-MEL-28 [12]): 82%
Activity (SK-MEL-28 [13]): Active
Activity (MCF7 [14]): 75%
IC50 (SK-N-SH): 2240 nM
IC50 (HCT-8): 890 nM
IC50 (P19 [15]): 1800 nM
Activity (SK-MEL-28 [16]): Active
IC50 (MCF7 [17]): 2310 nM
IC50 (B16-F10): 680 nM
Activity (MCF7 [18]): Active
IC50 (SK-MEL-28 [19]): 2120 nM
IC50 (U-937 [20]): 790 nM
Activity (SK-MEL-28 [21]): 10%
Activity (SK-MEL-28 [22]): Active
IC50 (A549): 2560 nM
Activity (SK-MEL-28 [23]): 7%
IC50 [24]: 2320 nM
Activity (MCF7 [25]): Active
Activity (P19 [26]): > 200 um
IC50 (U-937 [27]): 800 nM
IC50 (NB-4): 1320 nM
IC50 [28]: 740 nM
Activity (U-937 [29]): > 200 um
Activity (MCF7 [30]): 11%
IC50 (SH-SY5Y): 1350 nM

— ChEMBL document CHEMBL1156107, “Synthesis of new alkylaminooxysterols with potent cell differentiating activities: identification of leads for the treatment of cancer and neurodegenerative diseases” (J Med Chem, 2009)
